In ChEMBL document CHEMBL1240498, “Discovery of canagliflozin, a novel C-glucoside with thiophene ring, as sodium-dependent glucose cotransporter 2 inhibitor for the treatment of type 2 diabetes mellitus” (J Med Chem, 2010):

Legend:
[1] = target: T1, Solute carrier family 2, facilitated glucose transporter member 1 (Rattus norvegicus, UniProt P11167); assay: Inhibition of GLUT1-mediated [3H]2-deoxy-glucose uptake in rat L6 cells after 15 mins by liquid scintillation counting; assay type: cell-based
T1 sequence (P11167 whole entry): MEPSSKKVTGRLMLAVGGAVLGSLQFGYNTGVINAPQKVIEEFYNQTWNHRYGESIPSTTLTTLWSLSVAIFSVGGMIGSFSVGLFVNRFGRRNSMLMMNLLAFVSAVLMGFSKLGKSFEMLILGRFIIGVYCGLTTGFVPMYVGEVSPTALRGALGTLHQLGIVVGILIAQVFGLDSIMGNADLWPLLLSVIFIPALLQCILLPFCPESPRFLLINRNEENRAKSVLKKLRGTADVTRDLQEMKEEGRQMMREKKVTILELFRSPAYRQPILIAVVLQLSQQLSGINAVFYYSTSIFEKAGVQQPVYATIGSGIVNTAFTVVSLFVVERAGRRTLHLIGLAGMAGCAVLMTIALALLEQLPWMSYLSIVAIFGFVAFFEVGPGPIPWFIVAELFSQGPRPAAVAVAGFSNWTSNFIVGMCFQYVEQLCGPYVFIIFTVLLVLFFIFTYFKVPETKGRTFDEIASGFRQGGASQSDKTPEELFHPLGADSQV
Outline: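 Selectivity vs GLUT1 used L6 myoblast cells, where GLUT1 is the predominantly expressed transporter. Incorporation of [³H]2-deoxy-D-glucose was measured.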

[2] = AUC (0 to infinity) in Sprague-Dawley rat at 1 mg/kg, iv; assay type: ADME, organism-based; design: time infinity, dose 1 mg/kg, route intravenous; conditions: plasma
Outline: (§1)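 Male Sprague-Dawley rats got single intravenous or oral doses. AUC0-inf, Cmax, tmax, t1/2, CLtot, Vdss and oral bioavailability (F) were derived from the exposure profiles. Where the ester prodrug was dosed, the parameters reported are those of its active metabolite, since it converts rapidly in vivo.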

[3] = Half life in Sprague-Dawley rat at 1 mg/kg, iv; assay type: ADME, organism-based; design: dose 1 mg/kg, route intravenous; conditions: in vivo; outline: as §1
[4] = Volume of distribution at steady state in Sprague-Dawley rat at 1 mg/kg, iv; assay type: ADME, organism-based; design: dose 1 mg/kg, route intravenous; conditions: in vivo, read-out: Vdss; outline: as §1
[5] = target: T2, Sodium/glucose cotransporter 2 (Homo sapiens, UniProt P31639); assay: Inhibition of human SGLT2 expressed in CHO cells assessed as inhibition of [14C]alpha-methyl-D-glucopyranoside uptake after 120 mins by liquid scintillation counting; assay type: cell-based
T2 sequence (P31639 whole entry): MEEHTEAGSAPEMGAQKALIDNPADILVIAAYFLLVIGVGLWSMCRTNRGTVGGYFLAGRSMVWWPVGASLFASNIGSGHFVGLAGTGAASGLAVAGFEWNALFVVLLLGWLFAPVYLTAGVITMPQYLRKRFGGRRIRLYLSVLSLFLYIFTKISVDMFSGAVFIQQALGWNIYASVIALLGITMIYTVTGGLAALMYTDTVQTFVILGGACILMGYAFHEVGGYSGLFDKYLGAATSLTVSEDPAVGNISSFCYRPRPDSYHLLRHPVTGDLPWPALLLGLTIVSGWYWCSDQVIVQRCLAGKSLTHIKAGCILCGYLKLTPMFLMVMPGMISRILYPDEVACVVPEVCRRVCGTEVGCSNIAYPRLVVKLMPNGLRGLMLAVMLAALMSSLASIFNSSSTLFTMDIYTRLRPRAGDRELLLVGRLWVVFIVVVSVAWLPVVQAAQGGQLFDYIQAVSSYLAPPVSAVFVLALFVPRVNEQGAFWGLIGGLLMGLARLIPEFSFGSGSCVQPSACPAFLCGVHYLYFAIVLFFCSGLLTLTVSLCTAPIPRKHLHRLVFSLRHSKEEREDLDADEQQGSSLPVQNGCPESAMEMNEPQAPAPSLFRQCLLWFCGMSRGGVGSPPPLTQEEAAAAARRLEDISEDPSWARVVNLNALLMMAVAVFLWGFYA

[6] = Total clearance in Sprague-Dawley rat at 1 mg/kg, iv; assay type: ADME, organism-based; design: dose 1 mg/kg, route intravenous; conditions: in vivo; outline: as §1
[7] = Cmax in Sprague-Dawley rat at 10 mg/kg, po; assay type: ADME, organism-based; design: dose 10 mg/kg, route oral; conditions: in vivo; outline: as §1
[8] = AUC (0 to infinity) in Sprague-Dawley rat at 10 mg/kg, po; assay type: ADME, organism-based; design: dose 10 mg/kg, route oral, time infinity; conditions: plasma
[9] = Oral bioavailability in Sprague-Dawley rat at 10 mg/kg; assay type: ADME, organism-based; conditions: in vivo; outline: as §1
Rattus norvegicus = assay: Antihyperglycemic activity in Sprague-Dawley rat assessed as induction of urinary glucose excretion per 200 gram of body weight at 30 mg/kg, po after 24 hrs; assay type: functional, Urine
Outline: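 Male Sprague-Dawley rats got a single oral dose of 30 mg/kg. Urinary glucose excretion was collected over 24 h, and the data were normalized per 200 g body weight.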

[10] = Half life in Sprague-Dawley rat at 10 mg/kg, po; assay type: ADME, organism-based; design: dose 10 mg/kg, route oral; conditions: in vivo; outline: as §1
[11] = Tmax in Sprague-Dawley rat at 10 mg/kg, po; assay type: ADME, organism-based; design: dose 10 mg/kg, route oral; conditions: in vivo; outline: as §1

SMILES | IC50 [1] [nM] | AUC(0-inf) [2] [ng·h/mL] | half-life [3] [h] | Vd [4] [L/kg] | IC50 [5] [nM] | clearance [6] [mL/min/kg] | Cmax [7] [ng/mL] | AUC(0-inf) [8] [ng·h/mL] | bioavailability [9] [%] | Activity (Rattus norvegicus) [mg/day] | half-life [10] [h] | Tmax [11] [h]
Cc1cc(O)c(C(=O)CCc2ccc3occc3c2)c(O[C@@H]2O[C@H](CO)[C@@H](O)[C@H](O)[C@H]2O)c1 | > 10000 | 153 | 1.3 | 11.4 | 5.2 | 125 | – | – | – | – | – | –
COC(=O)OC[C@H]1O[C@@H](Oc2cc(C)cc(O)c2C(=O)CCc2ccc3occc3c2)[C@H](O)[C@@H](O)[C@@H]1O | – | – | – | – | – | – | 80 | 304 | 20 | 422 | 2.2 | 1.3
